According to PubChem BioAssay AID504382 (The Scripps Research Institute Molecular Screening Center, 2011):
About 460 (18%) of roughly 2,500 compounds were called active. These entries were drawn from the full list. A number with no mark means an inactive call.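 Rule for the calls: active = mean activation above a cutoff of low control average plus 3 SD from the earlier screen (cut at about 12% in these data); inactive = the rest.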

test: IANBD-channel fluorescence artefacts in buffer – biochemical, artefact control for cardiac RTF calcium sensitizer project, confirmation (AID 504382); settings: IANBD fluorescence interference counterscreen, EC20 Ca2+, at 7.2 µM, active compounds read high, scaled: EC20 calcium 0, EC100 calcium 100
Procedure, shortened: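 Technique: fluorescence, 480/540 nm / Medium: MOPS-based buffer with KCl, MgCl2, EGTA, NTA, DTT, pH 7.2 / Probe or stimulus: calcium at EC20 level, 0.472 mM final / Repeats: triplicate wells per compound / Times: 15 min compound exposure at 25 °C / Measure: compound fluorescence interference relative to control well signal range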

SMILES | fluorescence artifact activation
O=C(Cn1c2[n+](c3ccc(C(F)(F)F)cc31)CCCCC2)Nc1ccccc1 | 0.33%
COc1ccc(-c2csc(N3CCN(c4cc5c(cc4Cl)nc(-c4ccncc4)n5CCOCCO)CC3)n2)cc1 | -0.09%
C=CCn1c(=O)c(C(=O)NCCNCC)c(O)c2ccccc21 | 0.84%
CCc1ccc(C(C)NC(=O)c2ncn[nH]2)cc1 (configuration not stated) | 2.22%
CCC(=O)N1CCC2(CC1)Oc1ccc(Cl)cc1C(=O)C21CC(c2cccnc2)=NO1 (configuration not stated) | 5.01%
CCCNC(=S)N1CCC(NC(=O)C23CC4CC(CC(C4)C2)C3)CC1 | 0.09%
CN(C)c1ccc(/C=C/c2cc[n+](C)cc2)cc1 | 14.5% (active)
C=CCN1C(=O)/C(=C\C=C2\N(C)c3ccccc3C2(C)C)SC1=S | 0.06%
O=C(Cc1ccccc1Cl)Nc1cccnc1 | 1.8%
Cc1ccccc1C(=O)c1cccn1CC(=O)NCCCN1CC(C)CC(C)C1 (configuration not stated) | 0.1%
CCc1ccc2c(COC(=O)CNS(=O)(=O)c3ccc(NC(C)=O)cc3)cc(=O)oc2c1 | 2.6%
CCC(CC)c1nnc(NC(=O)/C=C/c2ccco2)s1 | 0.09%
COc1ccc(N(C(=O)c2ccc(C)cc2)S(=O)(=O)c2cccs2)cc1 | 54.9% (active)
Brc1ccc(C2=CC(c3cccs3)n3ncnc3N2)cc1 (configuration not stated) | 0.13%
O=C(NCc1cccc(C(F)(F)F)c1)c1cccc2c1C(=O)c1ccc(N3CCC(Cc4ccccc4)CC3)cc1S2(=O)=O | 0.26%
O=C(NCc1ccc(F)cc1)c1cccc2c1C(=O)c1ccc(N3CCC(Cc4ccccc4)CC3)cc1S2(=O)=O | 0.01%
CCCN1C(=O)/C(=C\C=C2\N(CC)c3ccccc3C2(C)C)SC1=S | 0.28%
CC(=O)Nc1ccc(SCC(=O)NNC(=O)CN(C)S(=O)(=O)c2ccc(C)cc2)cc1 | 70.4% (active)
CN1CCC(N(CCc2ccccc2)C(=O)CCC(=O)O)CC1 | 46% (active)
CC(=O)/C(C=Nc1noc(C)c1Br)=C(\C)O | 11.4%
CCN(C(=O)CN1CCCc2cc(C)ccc21)c1c(N)n(Cc2ccccc2)c(=O)[nH]c1=O | 0.2%
O=C1CCC(=O)N1CC(O)COc1ccccc1 (configuration not stated) | 61.5% (active)
CCOCCCNc1ccc(-c2ccccc2)nn1 | 1.31%

SMILES | fluorescence artifact activation
COC(=O)C(=N/Nc1ccccc1C(=O)OC)/C(C)=N/O | 6.02%
CCCC1OC23CCCCC2C(C#N)(C#N)C1(C#N)C(=N)O3 (configuration not stated) | 36.8% (active)
COc1ccccc1N=C1NC(=O)/C(=C/c2ccc(N(C)C)cc2)S1 | 0.13%
CC1=Nc2ccccc2/C1=C\c1nc(-c2ccc(C(F)(F)F)cc2)oc1O | -0.02%
CCOC(=O)c1cc2c(s1)-c1ccccc1CC2 | 0.55%
CC1=NN(C(=O)c2ccccc2-n2cccc2)C(O)(C(F)(F)F)C1 (configuration not stated) | 0.1%
Cn1nc(-c2ccccc2)c2nc3ccccc3nc21 | 0.09%
COc1cc(/C=C(\C#N)C(=O)c2c[nH]c3ccccc23)cc(OC)c1O | 0.14%
CC(=O)NC(CCS(C)(=O)=O)C(=O)Nc1cc(C)on1 (configuration not stated) | 0.57%
COc1ccc(N=Nc2nc3cc(Br)c(Br)cc3n2C)c(OC)c1 | 765% (active)
N#Cc1ccc(CSc2nnc(-c3cnccn3)o2)cc1 | 45.1% (active)
Cc1cc[n+](-c2[nH]c(=O)sc2/C=N/N=C(\[O-])c2ccccc2)cc1C | 3.62%
CC(=O)Oc1ccc2c(c1)Oc1cc(OC(C)=O)ccc1C21OC(=O)c2ccccc21 | 13.6% (active)
CC(C)CN(C(=O)CCCc1nc2ccccc2c(=O)[nH]1)c1c(N)n(Cc2ccccc2)c(=O)[nH]c1=O | 0.01%
O=C(NC1CC1)c1cccc2c1C(=O)c1ccc(N3CCC(Cc4ccccc4)CC3)cc1S2(=O)=O | -0.05%
CCOC(=O)c1cn(-c2ccc(F)c(F)c2F)c2c(F)c(F)c(F)cc2c1=O | 0.24%
O=C(C1=NN(c2ccccc2)C2C(=O)N(c3ccccc3Cl)C(=O)C12)c1ccccc1 (configuration not stated) | 1.06%
CCOc1ccc(CCNC(=O)c2ccc(CNS(=O)(=O)c3ccccc3)cc2)cc1OCC | 0.06%
CC(=O)c1cc2c(cc1N/C(=N/S(=O)(=O)c1ccc(Br)cc1)c1ccccc1)OCO2 | 0.13%
O=C(c1ccc([N+](=O)[O-])cc1[N+](=O)[O-])n1cnc2ccccc21 | -0.09%
O=C(CCCN1C(=O)c2ccccc2C1=O)Nc1ccc(S(=O)(=O)N2CCCCC2)cc1 | 0.02%
O=C(CNC(=O)C12CC3CC(CC(C3)C1)C2)OCC(=O)N1CCCCC1 | 0.38%
CCOC(=O)C1C(=O)NC(SCC(N)=O)=C(C#N)C1c1ccccc1OCC (configuration not stated) | 0.28%

SMILES | fluorescence artifact activation
COC(=O)c1ccc(NC(=O)c2snnc2-c2ccccc2)cc1 | 1.82%
COc1ccc(/C=N/Nc2ncc(C(F)(F)F)cc2Cl)cc1OC | -0.02%
O=C(CSc1nnc(COc2ccccc2)o1)N1CCN(c2ccccc2)CC1 | 12% (active)
COc1ccccc1CNc1cc(C)ccc1C | 415% (active)
CCCCCn1nc(-c2ccccc2)c2nc3ccccc3nc21 | 20.1% (active)
CCC(C(=O)O)N1C(=O)/C(=C/c2cccn2C)SC1=S (configuration not stated) | 4.17%
N#Cc1cccc(NC(=O)CSc2ccc3c4c(cccc24)C(=O)c2ccccc2-3)c1 | 0.19%
Cc1cc(C)nc(SCCCNCc2ccc(Br)cc2)n1 | -0.01%
Cc1ccc(CC2C(=O)N(c3ccc(C)cc3)C(=O)C2C)cc1 (configuration not stated) | 0.52%
Cc1ccc(N/C=C2/Sc3ccccc3NC2=O)cc1 | 0.14%
CSc1c(CC(=O)NCCO)n(C)c2ccccc12 | 4.19%
CCCCCCCCOc1ccc(C2OC34CCCCC3C(C#N)(C#N)C2(C#N)C(=N)O4)cc1 (configuration not stated) | 4.01%
Oc1[nH]c2ccccc2c1N=Nc1ccccc1F | -0.02%
COc1cccc(/C=C/C(=C2\C(=O)N(c3ccccc3)N=C2C)c2ccc(Br)cc2)c1OC | 0.1%
COc1ccc(C(=O)/C=C/c2cn(CC(O)CN3CCN(C)CC3)c3ccccc23)cc1OC (configuration not stated) | 18.9% (active)
CN(N=Nc1nc[nH]c1C(=O)NN)C1CCCCC1 | 0.38%
O=S(=O)(Nc1nc2ccccc2nc1N1CCN(c2ccccn2)CC1)c1ccc(Cl)cc1 | -0.09%
O=[N+]([O-])c1ccc(N2N=C(c3ccccc3)CC2c2ccccc2O)cc1 (configuration not stated) | 47.5% (active)
CCCn1c(N2CCN(CC(=O)c3c[nH]c4ccccc34)CC2)nc2c1c(=O)[nH]c(=O)n2C | 0.12%
CCOC(=O)C1=C(C)N=c2s/c(=C\c3ccc(OCC(=O)O)cc3)c(=O)n2C1c1ccc(Cl)cc1 (configuration not stated) | 0.05%
Cn1c(/C(C#N)=C/c2ccc(-c3ccc(S(N)(=O)=O)cc3)o2)nc2ccccc21 | 0.08%
Oc1sc(C=Nc2ccccc2)c2ccccc12 | -0.05%
O=C(CC1SC(N2CCCCC2)=NC1=O)Nc1ccc(C(=O)NCc2ccccc2)cc1 (configuration not stated) | 3.4%

SMILES | fluorescence artifact activation
COc1ccc(OC)c(NC(=O)CNC(=O)Cn2c(C)cc3ccccc3c2=O)c1 | 1380% (active)
N=c1oc2ccccc2cc1-c1nc(-c2ccccc2)cs1 | 0.03%
Cc1ccc(C2C(C(=O)c3cccs3)=C(O)C(=O)N2c2nnc(C)s2)cc1 (configuration not stated) | 17.5% (active)
S=C(Nc1ccc(Cl)cc1)N(CCCN1CCOCC1)Cc1ccco1 | 0.04%
CN(C)C=NC(=O)c1cc(C(=O)c2ccccc2Cl)c[nH]1 | 0.08%
O=C(CN1CCN(c2ccccc2F)CC1)NCc1ccc(Cl)cc1 | 0.16%
c1ccc(CCCN2CCN(c3ccccc3)CC2)cc1 | 0%
CCCC(=O)NCCCc1nc2ccccc2n1C | 43.2% (active)
NC(=O)C1CCN(c2ccc3c(c2)S(=O)(=O)c2ccccc2C3=O)CC1 | 0.05%
COC(=O)C1CSc2[nH]c(=O)sc2C1c1ccccc1 (configuration not stated) | 0.07%
COC(=O)c1c(NC(=O)CN2CCN(c3cccc(Cl)c3)CC2)sc(C)c1C | 0.21%
Cc1nc2oc(C(=O)c3ccccc3)c(N)c2c2c1COC(C)(C)C2 | 233% (active)
COc1ccc(Sc2ccc(-c3nc4cnccn4c3NC3CCCCC3)cc2OC)cc1 | 0.04%
O=C(N/N=C/c1cc([N+](=O)[O-])ccc1N1CCNCC1)c1ccc([N+](=O)[O-])cc1 | 5.53%
CCCN1C(=O)/C(=C/c2ccc(N3CCOCC3)cc2)NC1=S | 131% (active)
COc1cccc(N=C2NC(=O)/C(=C/c3cc([N+](=O)[O-])ccc3O)S2)c1 | 0.01%
Cc1cc(=O)oc2c3c(cc(OCC(=O)NCc4ccccn4)c12)OC(C)(C)CC3 | 0.25%
C=C[C@@](C)(O)CC[C@@H]1[C@@]2(C)CCCC(C)(C)[C@@H]2CC[C@@]1(C)O | 0.16%
COc1cc(Cl)c(S(=O)(=O)NCc2ccccn2)cc1Cl | -0.05%
CCOC(=O)c1sc(=NC(=O)c2cc(OC)c(OC)c(OC)c2)n(C)c1C | 80.1% (active)
O=C1N/C(=C\c2ccsc2)C(=O)N1Cc1ccc(F)cc1 | 0.11%
Fc1ccc(CNC(=S)NCc2ccc(F)cc2)cc1 | 12.3% (active)
Cc1ccc(S(=O)(=O)NC(C)(C)CN2CCC(Cc3ccccc3)CC2)cc1 | 3.9%
